# Experimental data reported in ChEMBL document CHEMBL1255429, “Efflux pumps are involved in the defense of Gram-negative bacteria against the natural products isobavachalcone and diospyrone” (2010).
# What was measured:
# Format in all cases: functional
# [1] = system: Enterobacter cloacae; test: Antimicrobial activity against Enterobacter cloacae Ec1194 after 18 hrs by rapid INT colorimetric assay; conditions: Ec1194, 18 h
# In short: (§1)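 Strains precultured overnight on Mueller-Hinton agar. Sample dissolved in DMSO-MHB, twofold serial dilutions in MHB, inoculum 1.5 × 10^6 CFU/ml; final DMSO below 2.5%. Incubated 37°C 18 h, then 0.2 mg/ml INT added, 30 min at 37°C. MIC = lowest concentration preventing yellow-to-pink change (complete growth inhibition). DMSO-only wells as negative control.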
# [2] = system: Klebsiella pneumoniae; test: Antimicrobial activity against Klebsiella pneumoniae KP63 after 18 hrs by rapid INT colorimetric assay; conditions: KP63, 18 h; in short: as §1
# [3] = system: Klebsiella aerogenes; test: Antimicrobial activity against Enterobacter aerogenes EA298 after 18 hrs by rapid INT colorimetric assay in presence of efflux pump inhibitor phenylalanine arginine; conditions: EA298, 18 h
# [4] = system: Klebsiella aerogenes; test: Antimicrobial activity against Enterobacter aerogenes EA289 after 18 hrs by rapid INT colorimetric assay; conditions: EA289, 18 h; in short: as §1
# [5] = system: Escherichia coli; test: Antimicrobial activity against tetracycline-resistant Escherichia coli AG100A after 18 hrs by rapid INT colorimetric assay in presence of efflux pump inhibitor phenylalanine arginine
# In short: (§2)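 Broth microdilution MIC in Mueller-Hinton broth with PAßN at a final 20 μg/ml throughout. Twofold dilutions of sample from DMSO-MHB stock; inoculum 1.5 × 10^6 CFU/ml; 18 h at 37°C, final DMSO <2.5%. Growth read by INT (0.2 mg/ml, 30 min, 37°C). MIC taken as lowest concentration with no pink colour.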
# [6] = system: Klebsiella pneumoniae; test: Antimicrobial activity against Klebsiella pneumoniae KP55 after 18 hrs by rapid INT colorimetric assay in presence of efflux pump inhibitor phenylalanine arginine; conditions: KP55, 18 h
# [7] = system: Klebsiella pneumoniae; test: Antimicrobial activity against Klebsiella pneumoniae ATCC 11296 after 18 hrs by rapid INT colorimetric assay; conditions: ATCC 11296, 18 h
# In short: (§3)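 Strains precultured overnight on Mueller-Hinton agar. Samples dissolved in DMSO-MHB, serially diluted twofold in MHB, inoculum 1.5 × 10^6 CFU/ml in MHB added; 37°C, 18 h; final DMSO <2.5%. 0.2 mg/ml INT then added, 30 min at 37°C. MIC = lowest concentration preventing yellow-to-pink reduction, i.e. complete growth inhibition.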
# [8] = system: Pseudomonas aeruginosa; test: Antimicrobial activity against Pseudomonas aeruginosa PAO1 after 18 hrs by rapid INT colorimetric assay in presence of efflux pump inhibitor phenylalanine arginine; conditions: PAO1, 18 h
# [9] = system: Escherichia coli; test: Antimicrobial activity against Escherichia coli ATCC 8739 after 18 hrs by rapid INT colorimetric assay; conditions: ATCC 8739, 18 h; in short: as §3
# [10] = system: Klebsiella aerogenes; test: Antimicrobial activity against Enterobacter aerogenes EA294 after 18 hrs by rapid INT colorimetric assay in presence of efflux pump inhibitor phenylalanine arginine; conditions: EA294, 18 h
# [11] = system: Klebsiella pneumoniae; test: Antimicrobial activity against Klebsiella pneumoniae KP55 after 18 hrs by rapid INT colorimetric assay; conditions: KP55, 18 h; in short: as §1
# [12] = system: Escherichia coli; test: Antimicrobial activity against Escherichia coli ATCC 8739 after 18 hrs by rapid INT colorimetric assay in presence of efflux pump inhibitor phenylalanine arginine; conditions: ATCC 8739, 18 h; in short: as §2
# [13] = system: Klebsiella aerogenes; test: Antimicrobial activity against Enterobacter aerogenes EA27 after 18 hrs by rapid INT colorimetric assay; conditions: EA27, 18 h; in short: as §1
# [14] = system: Escherichia coli; test: Antimicrobial activity against Escherichia coli AG100A after 18 hrs by rapid INT colorimetric assay in presence of efflux pump inhibitor phenylalanine arginine
# [15] = system: Klebsiella aerogenes; test: Antimicrobial activity against Enterobacter aerogenes EA-CM64 after 18 hrs by rapid INT colorimetric assay in presence of efflux pump inhibitor phenylalanine arginine; conditions: EA-CM64, 18 h
# [16] = system: Klebsiella aerogenes; test: Antimicrobial activity against Enterobacter aerogenes EA289 after 18 hrs by rapid INT colorimetric assay in presence of efflux pump inhibitor phenylalanine arginine; conditions: EA289, 18 h
# [17] = system: Enterobacter cloacae; test: Antimicrobial activity against Enterobacter cloacae Ec07769 after 18 hrs by rapid INT colorimetric assay in presence of efflux pump inhibitor phenylalanine arginine; conditions: Ec07769, 18 h
# [18] = system: Escherichia coli; test: Antimicrobial activity against Escherichia coli ATCC 10536 after 18 hrs by rapid INT colorimetric assay; conditions: ATCC 10536, 18 h; in short: as §1
# [19] = system: Klebsiella aerogenes; test: Antimicrobial activity against Enterobacter aerogenes EA298 after 18 hrs by rapid INT colorimetric assay; conditions: EA298, 18 h; in short: as §3
# [20] = system: Pseudomonas aeruginosa; test: Antimicrobial activity against Pseudomonas aeruginosa PA124 after 18 hrs by rapid INT colorimetric assay; conditions: PA124, 18 h; in short: as §3
# [21] = system: Escherichia coli; test: Antimicrobial activity against tetracycline-resistant Escherichia coli AG102 after 18 hrs by rapid INT colorimetric assay in presence of efflux pump inhibitor phenylalanine arginine; conditions: AG102, 18 h; in short: as §2
# [22] = system: Klebsiella aerogenes; test: Antimicrobial activity against Enterobacter aerogenes EA5 after 18 hrs by rapid INT colorimetric assay in presence of efflux pump inhibitor phenylalanine arginine; conditions: EA5, 18 h
# [23] = system: Pseudomonas aeruginosa; test: Antimicrobial activity against Pseudomonas aeruginosa PA124 after 18 hrs by rapid INT colorimetric assay in presence of efflux pump inhibitor phenylalanine arginine; conditions: PA124, 18 h
# [24] = system: Klebsiella aerogenes; test: Antimicrobial activity against Enterobacter aerogenes ATCC 13048 after 18 hrs by rapid INT colorimetric assay; conditions: ATCC 13048, 18 h; in short: as §1
# [25] = system: Pseudomonas aeruginosa; test: Antimicrobial activity against Pseudomonas aeruginosa PAO1 after 18 hrs by rapid INT colorimetric assay; conditions: PAO1, 18 h; in short: as §3
# [26] = system: Enterobacter cloacae; test: Antimicrobial activity against Enterobacter cloacae Ec1194 after 18 hrs by rapid INT colorimetric assay in presence of efflux pump inhibitor phenylalanine arginine; conditions: Ec1194, 18 h; in short: as §2
# [27] = system: Klebsiella pneumoniae; test: Antimicrobial activity against Klebsiella pneumoniae ATCC 11296 after 18 hrs by rapid INT colorimetric assay in presence of efflux pump inhibitor phenylalanine arginine; conditions: ATCC 11296, 18 h
# [28] = system: Klebsiella aerogenes; test: Antimicrobial activity against Enterobacter aerogenes EA3 after 18 hrs by rapid INT colorimetric assay in presence of efflux pump inhibitor phenylalanine arginine; conditions: EA3, 18 h
# [29] = system: Klebsiella pneumoniae; test: Antimicrobial activity against Klebsiella pneumoniae KP63 after 18 hrs by rapid INT colorimetric assay in presence of efflux pump inhibitor phenylalanine arginine; conditions: KP63, 18 h
# [30] = system: Klebsiella aerogenes; test: Antimicrobial activity against Enterobacter aerogenes EA294 after 18 hrs by rapid INT colorimetric assay; conditions: EA294, 18 h; in short: as §3
# [31] = system: Escherichia coli; test: Antimicrobial activity against tetracycline-resistant Escherichia coli AG102 after 18 hrs by rapid INT colorimetric assay; conditions: AG102, 18 h; in short: as §3
# [32] = system: Escherichia coli; test: Antimicrobial activity against tetracycline-resistant Escherichia coli AG100A after 18 hrs by rapid INT colorimetric assay; in short: as §3
# [33] = system: Escherichia coli; test: Antimicrobial activity against Escherichia coli AG100 after 18 hrs by rapid INT colorimetric assay in presence of efflux pump inhibitor phenylalanine arginine; conditions: AG100, 18 h
# [34] = system: Escherichia coli; test: Antimicrobial activity against Escherichia coli AG100A after 18 hrs by rapid INT colorimetric assay; in short: as §3
# [35] = system: Klebsiella aerogenes; test: Antimicrobial activity against Enterobacter aerogenes EA5 after 18 hrs by rapid INT colorimetric assay; conditions: EA5, 18 h; in short: as §1
# [36] = system: Escherichia coli; test: Antimicrobial activity against Escherichia coli ATCC 10536 after 18 hrs by rapid INT colorimetric assay in presence of efflux pump inhibitor phenylalanine arginine beta-naphthylamide; conditions: ATCC 10536, 18 h; in short: as §2
# [37] = system: Klebsiella aerogenes; test: Antimicrobial activity against Enterobacter aerogenes EA-CM64 after 18 hrs by rapid INT colorimetric assay; conditions: EA-CM64, 18 h; in short: as §3
# [38] = system: Escherichia coli; test: Antimicrobial activity against Escherichia coli AG100 after 18 hrs by rapid INT colorimetric assay; conditions: AG100, 18 h; in short: as §3
# [39] = system: Klebsiella aerogenes; test: Antimicrobial activity against Enterobacter aerogenes ATCC 13048 after 18 hrs by rapid INT colorimetric assay in presence of efflux pump inhibitor phenylalanine arginine; conditions: ATCC 13048, 18 h
# [40] = system: Enterobacter cloacae; test: Antimicrobial activity against Enterobacter cloacae Ec07769 after 18 hrs by rapid INT colorimetric assay; conditions: Ec07769, 18 h; in short: as §1
# [41] = system: Klebsiella aerogenes; test: Antimicrobial activity against Enterobacter aerogenes EA3 after 18 hrs by rapid INT colorimetric assay; conditions: EA3, 18 h; in short: as §1
# [42] = system: Klebsiella aerogenes; test: Antimicrobial activity against Enterobacter aerogenes EA27 after 18 hrs by rapid INT colorimetric assay in presence of efflux pump inhibitor phenylalanine arginine; conditions: EA27, 18 h
compound,measurement,setting,value
O=C(N[C@H](CO)[C@H](O)c1ccc([N+](=O)[O-])cc1)C(Cl)Cl [CHLORAMPHENICOL],MIC,[1],2 µg/mL
same,MIC,[2],> 256 µg/mL
same,MIC,[3],16 µg/mL
same,MIC,[4],> 256 µg/mL
same,MIC,[5],2 µg/mL
same,MIC,[6],4 µg/mL
same,MIC,[7],2 µg/mL
same,MIC,[8],8 µg/mL
same,MIC,[9],4 µg/mL
same,MIC,[10],16 µg/mL
same,MIC,[11],32 µg/mL
same,MIC,[12],1 µg/mL
same,MIC,[13],> 256 µg/mL
same,MIC,[14],0.25 µg/mL
same,MIC,[15],8 µg/mL
same,MIC,[16],128 µg/mL
same,MIC,[17],256 µg/mL
same,MIC,[18],1 µg/mL
same,MIC,[19],64 µg/mL
same,MIC,[20],256 µg/mL
same,MIC,[21],2 µg/mL
same,MIC,[22],32 µg/mL
same,MIC,[23],8 µg/mL
same,MIC,[24],4 µg/mL
same,MIC,[25],128 µg/mL
same,MIC,[26],1 µg/mL
same,MIC,[27],2 µg/mL
same,MIC,[28],128 µg/mL
same,MIC,[29],128 µg/mL
same,MIC,[30],64 µg/mL
same,MIC,[31],32 µg/mL
same,MIC,[32],32 µg/mL
same,MIC,[33],0.25 µg/mL
same,MIC,[34],0.5 µg/mL
same,MIC,[35],> 256 µg/mL
same,MIC,[36],0.5 µg/mL
same,MIC,[37],256 µg/mL
same,MIC,[38],4 µg/mL
same,MIC,[39],1 µg/mL
same,MIC,[40],> 256 µg/mL
same,MIC,[41],> 256 µg/mL
same,MIC,[42],128 µg/mL
CC1=C(c2c(C)cc(O)c3c2C(=O)C(c2c(O)c4c(C)cccc4oc2=O)=C(c2c(O)c4c(C)cccc4oc2=O)C3=O)C(=O)c2c(O)cccc2C1=O [DIOSPYRONE],MIC,[1],32 µg/mL
same,MIC,[2],32 µg/mL
same,MIC,[3],16 µg/mL
same,MIC,[4],128 µg/mL
same,MIC,[5],0.24 µg/mL
same,MIC,[6],8 µg/mL
same,MIC,[7],32 µg/mL
same,MIC,[8],4 µg/mL
same,MIC,[9],128 µg/mL
same,MIC,[10],8 µg/mL
same,MIC,[11],64 µg/mL
same,MIC,[12],4 µg/mL
same,MIC,[13],128 µg/mL
same,MIC,[14],0.12 µg/mL
same,MIC,[15],16 µg/mL
same,MIC,[16],8 µg/mL
same,MIC,[17],8 µg/mL
same,MIC,[18],32 µg/mL
same,MIC,[19],32 µg/mL
same,MIC,[20],64 µg/mL
same,MIC,[21],2 µg/mL
same,MIC,[22],64 µg/mL
same,MIC,[23],1 µg/mL
same,MIC,[24],128 µg/mL
same,MIC,[25],64 µg/mL
same,MIC,[26],2 µg/mL
same,MIC,[27],2 µg/mL
same,MIC,[28],64 µg/mL
same,MIC,[29],4 µg/mL
same,MIC,[30],128 µg/mL
same,MIC,[31],64 µg/mL
same,MIC,[32],16 µg/mL
same,MIC,[33],1 µg/mL
same,MIC,[34],4 µg/mL
same,MIC,[35],128 µg/mL
same,MIC,[36],2 µg/mL
same,MIC,[37],128 µg/mL
same,MIC,[38],64 µg/mL
same,MIC,[39],32 µg/mL
same,MIC,[40],128 µg/mL
same,MIC,[41],128 µg/mL
same,MIC,[42],16 µg/mL
